Results reported in ChEMBL document CHEMBL1926607 (J Med Chem, 2011).

Assays:
Rattus norvegicus [1] = experiment: Neuroprotective activity in permanent middle cerebral artery occlusion-induced ischemic in Sprague-Dawley rat assessed as decrease in cortical infract volume at 40 ug/kg/h, iv administered 1 hr before ischemia and 1 hr after ischemia measured after 24 hrs (reference value: 399 +/- 38 mm3); assay type: functional
Rattus norvegicus [2] = experiment: Neuroprotective activity in permanent middle cerebral artery occlusion-induced ischemic in Sprague-Dawley rat assessed as decrease in sub-cortical infract volume at 40 ug/kg/h, iv administered 1 hr before ischemia and 1 hr after ischemia measured after 24 hrs (reference value: 147 +/- 23 mm3); assay type: functional
[3] = Neuroprotective activity in Wistar rat hippocampi primary neuronal cells assessed as protection against oxygen-glucose deprivation induced cell death at 0.1 uM after 18 hrs by MTT assay; assay type: functional, Hippocampus, Primary neuron
[4] = Neuroprotective activity in Wistar rat hippocampi primary neuronal cells assessed as protection against serum-deprivation induced cell death at 0.1 uM after 24 hrs by MTT assay; assay type: functional, Hippocampus, Primary neuron
How it was run: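 Mixed neuron-glia cultures from E18 Wistar rat hippocampi (Neurobasal plus 10% FCS), used at 11 days in vitro. Medium replaced by saline to withdraw serum; cells held 24 h with compound. Cell survival measured by MTT reduction, expressed as % protection.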

Rattus norvegicus [5] = experiment: Neuroprotective activity against permanent middle cerebral artery occlusion-induced focal ischemia in Sprague-Dawley rat assessed as decrease in total cerebral infract volume at 40 ug/kg/h, iv administered 1 hr before ischemia and 1 hr after ischemia measured after 24 hrs (reference value: 546 +/- 51 mm3); assay type: functional
[6] = molecular target: T1, 5-hydroxytryptamine receptor 1A (Homo sapiens, UniProt P08908); experiment: Agonist activity at human 5HT1A receptor expressed in human HeLa cells assessed as inhibition of forskolin-stimulated cAMP production […] measured after 2 hrs by RIA; assay type: functional, cell-based
T1 sequence (P08908 whole entry): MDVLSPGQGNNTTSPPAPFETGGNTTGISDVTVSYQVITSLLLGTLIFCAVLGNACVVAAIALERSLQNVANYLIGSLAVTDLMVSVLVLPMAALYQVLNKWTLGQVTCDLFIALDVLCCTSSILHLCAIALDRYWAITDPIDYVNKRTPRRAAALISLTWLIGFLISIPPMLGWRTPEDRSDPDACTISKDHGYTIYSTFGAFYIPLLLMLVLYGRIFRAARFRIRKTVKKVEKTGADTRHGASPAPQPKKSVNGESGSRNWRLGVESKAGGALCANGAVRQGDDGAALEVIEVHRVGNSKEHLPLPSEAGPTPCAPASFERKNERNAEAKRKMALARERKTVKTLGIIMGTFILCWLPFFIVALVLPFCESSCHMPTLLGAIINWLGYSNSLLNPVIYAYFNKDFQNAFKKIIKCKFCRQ
How it was run: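 HeLa cells stably expressing the h5-HT1AR, grown in DMEM with 2 mM glutamine, 1 mM pyruvate and 10% heat-inactivated FCS, and used after 2–3 days at about 7.5 × 10^4 cells/well. After a PBS wash, cells were incubated 10 min in PBS with 0.5 mM isobutylmethylxanthine and 10 μM forskolin, with or without compound. The reaction was stopped with ice-cold ethanol, extracted 2 h and lyophilized; cAMP was measured by RIA.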

[7] = molecular target: T2, 5-hydroxytryptamine receptor 1A (Homo sapiens) (UniProt P08908); experiment: Agonist activity at human 5HT1A receptor expressed in human HeLa cells assessed as inhibition of forskolin-stimulated cAMP production pretreated 20 mins before forskolin challenge measured after 2 hrs by RIA relative to control; assay type: functional, cell-based
T2 sequence (whole entry): T1 sequence (P08908 whole entry)

Mus musculus = experiment: Antihypothermic activity in ip dosed Swiss mouse assessed as inhibition of 8-OH-DPAT-induced hypothermia administered 30 mins before 8-OH-DPAT challenge measured after 15 to 60 mins; assay type: functional; details: read-out: MED
How it was run: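 Male Swiss mice (23–28 g) were housed five per cage. Rectal temperature (probe at 2 cm) was read at 15, 30 and 60 min after injection. The response was the maximum fall from basal temperature, analysed by ANOVA with Student–Newman–Keuls test.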

[8] = Neuroprotective activity in Wistar rat hippocampi primary neuronal cells assessed as protection against glutamate-induced cell death at 0.1 uM treated 30 min before glutamate challenge measured after 22 hrs by MTT assay; assay type: functional, Hippocampus, Primary neuron
How it was run: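 E18 fetal Wistar rat hippocampal neurons in neuron-enriched culture (Neurobasal, 2% B27, poly-L-lysine), used at 11 days in vitro. Compound added 30 min before 1 mM glutamate, exposure 22 h. Survival by MTT (mitochondrial dehydrogenase) read-out, reported as % protection.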

## O=C1c2ccccc2S(=O)(=O)N1CCCCNC[C@H]1CCc2ccccc2O1 [REPINOTAN]
Rattus norvegicus [1]
  Activity: 271 mm3
Rattus norvegicus [2]
  Activity: 106 mm3
[3]
  Activity: 78%
[4]
  Activity: 31%
Rattus norvegicus [5]
  Activity: 377 mm3

## O=C1c2ccccc2S(=O)(=O)N1CCCCNCC1CCc2ccccc2O1 (racemic)
[6]
  EC50: 1.5 nM
[7]
  Emax: 94.8%
Mus musculus
  minimal effective dose: 0.15 mg/kg
[4]
  Activity: 26%
[8]
  Activity: 16%
